Results on 7 molecules are retold here after ChEMBL document CHEMBL1143217, “Bioisosteric replacement of dihydropyrazole of 4S-(-)-3-(4-chlorophenyl)-N-methyl-N'-[(4-chlorophenyl)-sulfonyl]-4-phenyl-4,5-dihydro-1H-pyrazole-1-caboxamidine (SLV-319) a potent CB1 receptor antagonist by imidazole and oxazole” (2008).

SMILES strings stand for the structures. Counter-ions that a name gives are not always drawn.

Test [1] has as its target Cannabinoid receptor 1 (Homo sapiens) (UniProt P21554). The test can be described thus: Antagonist activity at human CB1 receptor expressed in CHO cells assessed as forskolin-induced cAMP accumulation per ug of protein at 10 uM in presence of WIN-55212-2. Type of test: functional, cell-based. The method in brief:
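CHO-K1 cells stably expressing human CB1 were kept in HAM's F12 with 10% heat-inactivated dialyzed FBS and 0.8 mg/mL G-418. Cells were seeded at 50,000/well, grown 16–18 h, then preincubated 30 min at 37 °C with 0.25% fatty-acid-free BSA, IBMX 0.1 mM and RO20-1724 0.1 mM. Drugs were added for 5 min, then forskolin (10, final) for 20 min. Cells were lysed in 0.1 N HCl/0.1% Triton for cAMP ELISA. Mean ± SD, duplicate, ≥3 experiments.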

Another test deals with Rattus norvegicus. In words: Inhibition of 5% sucrose solution intake in Zucker fa/fa rat at 10 mg/kg, po on day 7 after 1 hr. It is filed as functional. The method in brief: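 Female Zucker fa/fa rats (10–12 weeks, 300–350 g) were trained on six consecutive days, without food or water during sessions. On day 7 they were randomized (n = 6/group) and dosed orally at 10 mg/kg in 0.5% CMC-Na/water (2 mL/kg). One hour later they had 5% sucrose for 4 h. Intake (g) and % inhibition vs control; mean ± SEM; one-way ANOVA with Dunnett's test.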

Chain of Cannabinoid receptor 1 (Homo sapiens) (P21554 whole entry): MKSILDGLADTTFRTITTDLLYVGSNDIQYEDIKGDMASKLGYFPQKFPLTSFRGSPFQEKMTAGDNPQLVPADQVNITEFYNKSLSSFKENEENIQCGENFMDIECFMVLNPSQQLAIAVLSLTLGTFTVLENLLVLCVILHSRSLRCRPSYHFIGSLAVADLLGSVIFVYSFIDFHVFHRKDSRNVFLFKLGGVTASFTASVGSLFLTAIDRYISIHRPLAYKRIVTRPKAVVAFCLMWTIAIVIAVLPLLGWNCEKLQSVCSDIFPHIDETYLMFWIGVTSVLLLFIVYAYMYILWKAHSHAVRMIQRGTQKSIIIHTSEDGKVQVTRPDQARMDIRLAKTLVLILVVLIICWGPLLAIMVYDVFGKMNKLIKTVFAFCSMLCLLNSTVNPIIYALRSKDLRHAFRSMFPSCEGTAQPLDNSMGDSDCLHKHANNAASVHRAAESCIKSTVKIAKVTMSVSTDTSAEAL

Usually inhibition in vivo stands for the change of the read-out against control, counted positive when it falls. Low readings indicate little suppression, high ones strong suppression. Regarding `CN/C(=N/S(=O)(=O)c1ccc(Cl)cc1)c1nc(-c2ccc(Cl)cc2)c(-c2ccccc2)o1`, the Activity in test [1] stood at 1.3 pmol. In the test with Rattus norvegicus, this molecule returned an inhibition in vivo at 10 mg/kg of 0.6%.
In the case of `Cc1c(C(=O)NN2CCCCC2)nn(-c2ccc(Cl)cc2Cl)c1-c1ccc(Cl)cc1` [RIMONABANT HYDROCHLORIDE], at 10 mg/kg the inhibition in vivo in the test on Rattus norvegicus was 36.1%.
Take `CN/C(=N/S(=O)(=O)c1ccc(Cl)cc1)C1CN(c2ccc(Cl)cc2)C(c2ccccc2)=N1` (configuration not stated): the Activity in test [1] was determined as 0.94 pmol. In the test on Rattus norvegicus, the inhibition in vivo at 10 mg/kg stood at 2.2%.
The matching figures for `CN/C(=N/S(=O)(=O)c1ccc(Cl)cc1)c1cn(-c2ccc(Cl)cc2)c(-c2ccccc2)n1`: 0.55 pmol and 6.7%.
Turning to `CN/C(=N/S(=O)(=O)c1ccc(Cl)cc1)C1CN(c2ccccc2)C(c2ccc(Cl)cc2)=N1` (configuration not stated), the Activity in test [1] was found to be 1.22 pmol. In the test with Rattus norvegicus, the inhibition in vivo at 10 mg/kg was found to be 14.4%.
Molecule `CN/C(=N\S(=O)(=O)c1ccc(Cl)cc1)N1C[C@H](c2ccccc2)C(c2ccc(Cl)cc2)=N1` [IBIPINABANT] registered an inhibition in vivo at 10 mg/kg in the test with Rattus norvegicus of 37.6%.
Turning to `CN/C(=N/S(=O)(=O)c1ccc(Cl)cc1)c1nc(-c2ccccc2)c(-c2ccc(Cl)cc2)o1`, the Activity in test [1] is 0.6 pmol. The same molecule yielded an inhibition in vivo at 10 mg/kg with Rattus norvegicus of 4.3%.
